Laboratory results published in ChEMBL document CHEMBL1275289, “The synthesis, structure and activity evaluation of pyrogallol and catechol derivatives as Helicobacter pylori urease inhibitors” (Eur J Med Chem, 2010).

What was measured:
[1] = target: T1, Urease subunit alpha/Urease subunit beta (Helicobacter pylori (strain ATCC 700392 / 26695) (Campylobacterpylori), UniProt P69996); experiment: Inhibition of cell free Helicobacter pylori ATCC 43504 urease assessed as reduction in ammonia production by indophenol based Berthelot color reaction method
How it was run: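 H. pylori ATCC 43504 grown 24 h at 37 °C, microaerobic (5% O2, 10% CO2, 85% N2), in Brucella broth with 10% heat-inactivated horse serum. Cells (2.0 × 10⁸ CFU/mL) pelleted at 5000 g, 4 °C, washed twice in PBS pH 7.4, stored at −80 °C, then sonicated 60 s in water with protease inhibitors. Extract preincubated with compound 1.5 h at room temperature; ammonia measured by indophenol method.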

[2] = target: T1, Urease subunit alpha/Urease subunit beta; experiment: Inhibition of urease in intact Helicobacter pylori ATCC 43504 assessed as reduction in ammonia production by indophenol based Berthelot color reaction method
How it was run: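 H. pylori grown 24 h at 37 °C in Brucella broth with 10% heat-inactivated horse serum under microaerobic gas (5% O₂, 10% CO₂, 85% N₂). Cells harvested, washed twice in PBS pH 7.4, and resuspended to 4.0 × 10⁷ CFU/mL. Suspension pre-incubated with compound for 1.5 h at room temperature. Ammonia production measured by the indophenol (Berthelot) method.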

T1 sequence (P69996 whole entry): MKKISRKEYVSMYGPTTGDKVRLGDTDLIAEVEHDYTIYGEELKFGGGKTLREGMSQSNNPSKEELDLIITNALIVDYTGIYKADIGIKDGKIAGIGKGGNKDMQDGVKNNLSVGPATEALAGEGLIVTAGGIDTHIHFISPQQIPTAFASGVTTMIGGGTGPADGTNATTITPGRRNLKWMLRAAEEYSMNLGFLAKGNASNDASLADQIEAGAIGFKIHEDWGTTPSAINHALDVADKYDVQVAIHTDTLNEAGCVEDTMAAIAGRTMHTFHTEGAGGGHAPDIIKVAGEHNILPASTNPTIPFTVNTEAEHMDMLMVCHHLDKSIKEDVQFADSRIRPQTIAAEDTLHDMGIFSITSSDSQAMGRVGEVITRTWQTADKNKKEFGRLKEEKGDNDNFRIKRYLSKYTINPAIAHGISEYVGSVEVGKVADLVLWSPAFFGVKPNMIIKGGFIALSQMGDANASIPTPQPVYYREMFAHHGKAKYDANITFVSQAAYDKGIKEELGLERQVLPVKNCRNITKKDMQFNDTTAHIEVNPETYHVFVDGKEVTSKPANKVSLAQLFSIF
T1 sequence (P14916 whole entry, further chain): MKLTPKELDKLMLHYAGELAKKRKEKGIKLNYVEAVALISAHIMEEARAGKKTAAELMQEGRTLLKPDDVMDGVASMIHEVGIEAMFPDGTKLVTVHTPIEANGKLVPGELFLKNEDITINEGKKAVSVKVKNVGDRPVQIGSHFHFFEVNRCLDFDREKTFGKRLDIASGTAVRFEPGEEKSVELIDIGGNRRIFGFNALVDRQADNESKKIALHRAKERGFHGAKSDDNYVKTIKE

SMILES	IC50 [1]	IC50 [2]
COc1ccc(CCc2ccc(Cl)cc2)cc1OC	254 µM	–
Oc1ccc(CCc2ccc(Br)cc2)c(O)c1O	48 µM	–
Oc1ccc(CCc2cccc(Cl)c2)c(O)c1O	50 µM	–
Oc1ccc(CCc2cccc(Br)c2)c(O)c1O	52 µM	–
Oc1ccc(CCc2ccc(Cl)cc2)cc1O	8.3 µM	50.1 µM
Oc1ccc(CCc2cccc(Cl)c2)cc1O	15.7 µM	94.7 µM
CCc1ccc(O)c(O)c1O	34 µM	–
CCCCc1ccc(O)c(O)c1O	79 µM	–
CCCCCCc1ccc(O)c(O)c1O	91 µM	–
CCCCCCCCc1ccc(O)c(O)c1O	103 µM	–
CCCCCCCCCCc1ccc(O)c(O)c1O	124 µM	–
Oc1ccc(CCc2ccc(F)cc2)cc1O	6.2 µM	32.4 µM
Oc1ccc(CCc2ccc(O)c(O)c2)cc1	1.5 µM	4.2 µM
Oc1ccc(CCc2ccc(F)cc2)c(O)c1O	43 µM	–
Oc1ccc(CCc2ccc(Cl)cc2)c(O)c1O	47 µM	–
Oc1ccc(CCc2cccc(Br)c2)cc1O	16.9 µM	88.9 µM
COc1ccc(CCc2ccc(O)c(O)c2)cc1OC	22.7 µM	–
CCc1ccc(O)c(O)c1	4.9 µM	17.3 µM
CCCCc1ccc(O)c(O)c1	7.9 µM	38.1 µM
CCCCCCc1ccc(O)c(O)c1	12.3 µM	77.8 µM
CCCCCCCCc1ccc(O)c(O)c1	58 µM	–
COc1ccc(CCc2ccc(O)cc2)cc1OC	204 µM	–
COc1ccc(CCc2cccc(Cl)c2)cc1OC	235 µM	–
COc1ccc(CCc2ccc(O)c(O)c2O)cc1OC	71 µM	–
CCOc1ccc(CCc2ccc(O)c(O)c2O)cc1OCC	69 µM	–
CCCCCCCCCCCCc1ccc(O)c(O)c1O	168 µM	–
CCCCCCCCCCCCCCc1ccc(O)c(O)c1O	250 µM	–
Oc1ccc(CCc2ccc(O)c(O)c2O)cc1	32 µM	–
COc1ccc(CCc2ccccc2O)cc1OC	227 µM	–
CC(=O)NO [ACETOHYDROXAMIC ACID]	17.2 µM	101 µM
